To fix the notation:
B1: tRNA (parent)
chain: GUUCCGUUGGCGUAAUGGUAACGCGUCUCCCUCCUAAGGAGAAGACUGCGGGUUCGAGUCCCGUACGGAACG

This sample holds only a part of the variants without activity.

This data set covers variants of B1. Nature of the data set: yeast fitness relative to wild type (ratio to wild type); higher = fitter; tRNA-Arg(CCU), competitive growth, 37 C, YPD. The gist of the method:
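Amplicons of the tRNA-Arg(CCU) gene were sequenced, 100-nucleotide paired-end, from the start population and from each end population of a pooled yeast competition. The competition, in six parallel replicates, lasted 24 hours in YPD at 37°C. Fitness relative to wild type was calculated from changes in genotype frequencies. Genotypes had to have ≥ 100 starting reads, and estimates < 0.5 were set to 0.5.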
Consider GUUCCGUUGGCGUAAUGGUAACGCGUCUCCCCCCUAAGGAGAAGACUGCGGGUUCGAGUCCCGUACUGCACG [U32C G67U A69C], for which the yeast fitness is not above 0.5.
As for GUUCCGUUGGCGUAAUGGUAACGCGUCUCCCCCCUAAGGAGAAGACUGCGGGUUCGAGUUCCGUACGGAACG [U32C C60U], the yeast fitness was 0.642.
To GUUCCGUUGGCGUAAUGGUAACGCGUCUCCCCCCUAAGGAGAAGACUGCGGGUUCGAGUACCGUACGGAACG [U32C C60A] belongs 0.645.
To GUUCCGUUGGCGUAAUGGUAACGCGUCUCCCCCCUAAGGAGAAGACUGCGGGUUCGAGUCCCGUAUGGAACG [U32C C66U] belongs 0.966.
To GUUCCGUUGGCGUAAUGGUAACGCGUCUCCCCCCUAAGGAGAAGACUGCGGGUUCGAGUCCCGUAUGCAACG [U32C C66U G68C] belongs 0.554; to GUUCCGUUGGCGUAAUGGUAACGCGUCUCCCCCCUAAGGAGAAGACUGCGGGUGCGAGUCCUGUACGGAACG [U32C U54G C62U], 0.565; to GUUCCGUUGGCGUAAUGGUAACGCGUCUCCCCCCUAAGAUGAAGACUGCGGGUUCGAGUCCCCUACGGAACG [U32C G39A A40U G63C], not above 0.5.
Consider GUUCCGUUGGCGUAAUGGUAACGCGUCUCCCCCCUAAGGAGAAGACUGCGGGUUCGAGUCUCGUACGAAACG [U32C C61U G68A], for which the yeast fitness is 0.586.
With GUUCCGUUGGCGUAAUGGUAACGCGUCUCCCCCCUAAGGAGAAGACUGCGGGUUCGAGUGCCGUACGGUACG [U32C C60G A69U], the yeast fitness is not above 0.5.
To GUUCCGUUGGCGUAAUGGUAACGCGUCUCCCCCCUAAGGAGAAGACUGCGGGUUCGAGUGCCGUUCGGAACG [U32C C60G A65U] belongs not above 0.5; to GUUCCGUUGGCGUAAUGGUAACGCGUCUCCCCCUUAAGGAGAAGUCUGCGGGUUCGAGUCCCGUACGGAUCG [U32C C34U A45U A70U], 0.826.
To GUUCCGUUGGCGUAAUGGUAACGCGUCUCCCGCCUAAGGAGAAGACUGCGGGUUCGAGUCCCGUGCGGAACG [U32G A65G] belongs 0.718.
For GUUCCGUUGGCGUAAUGGUAACGCGUCUCCCCCCUAAGGAGAAGACUGCGCGUUCGAGUCUCGUACGGAACG [U32C G51C C61U] the value was not above 0.5; for GUUCCGUUGGCGUAAUGGUAACGCGUCUCCCCCCUAAGGAGAAGACUGCGGGUUUGAGUCCCGUACGGUACG [U32C C55U A69U], 0.55; for GUUCCGUUGGCGUAAUGGUAACGCGUCUCCCCCCUAAGGAGAAGACUGCGGGUUCGAGUGCCGUAUGGAUCG [U32C C60G C66U A70U], not above 0.5.
For GUUCCGUUGGCGUAAUGGUAACGCGUCUCCCCCCUAAGCAGAAGACUGCGGGUUUGAGUCCCGUACGGAACG [U32C G39C C55U], the yeast fitness was not above 0.5.
To GUUCCGUUGGCGUAAUGGUAACGCGUCUCCCGCCUAAGGAGAAGCCUGCGGGUUCAAGUCCCGUAUGGAACG [U32G A45C G56A C66U] belongs not above 0.5.
For GUUCCGUUGGCGUAAUGGUAACGCGUCUCCCCCCUAAGGAGAAAACUGCGGGUUCGAGUCGCGUACGGAACG [U32C G44A C61G] the value was not above 0.5; for GUUCCGUUGGCGUAAUGGUAACGCGUCUCCCCCCUAAGGAGAAGACUGCGGGUUGGAGUCCCGUACGGAACG [U32C C55G], 0.629.
To GUUCCGUUGGCGUAAUGGUAACGCGUCUCCCCCCUAAGGAGAAAACUGCGGGUUCGAGUCCCGUACGGUACG [U32C G44A A69U] belongs 1.05.
As for GUUCCGUUGGCGUAAUGGUAACGCGUCUCCCCCCUAAGCAGAAGACUGCGGGUUCGAGUCCCGUACCGAACG [U32C G39C G67C], the yeast fitness is not above 0.5.
For GUUCCGUUGGCGUAAUGGUAACGCGUCUCCCCCCUAACGACAAGACUGCGGGUUCGAGUCCCGUGCGGAACG [U32C G38C G41C A65G] the value was not above 0.5.
On to GUUCCGUUGGCGUAAUGGUAACGCGUCUCCCCCCUAAGGAGAAGACUGCGGGUUUGAGUCCCGUACAGAACG [U32C C55U G67A], for which the yeast fitness is not above 0.5.
To GUUCCGUUGGCGUAAUGGUAACGCGUCUCCCCCCUAAGGAGAAGACUGCGGGUUCGAGUCCCGUACGCAACG [U32C G68C] belongs 0.808.
For GUUCCGUUGGCGUAAUGGUAACGCGUCUCCCCCCUAAGGACAAGACUGCAGGUUCGAGUCGCGUACGGAACG [U32C G41C G50A C61G] the value was 0.565.
To GUUCCGUUGGCGUAAUGGUAACGCGUCUCCCCCUCAAGGAGAAGGCUGCGGGUACGAGUCCCGUACGGAACG [U32C C34U U35C A45G U54A] belongs not above 0.5.
Consider GUUCCGUUGGCGUAAUGGUAACGCGUCUCCCCCCUAAGGAGAAGACUGUGGGUUCGAGUCCCGUACGGAACG [U32C C49U], for which the yeast fitness was determined as 0.971.
Regarding GUUCCGUUGGCGUAAUGGUAACGCGUCUCCCCCCUAAGGAGAAGACUGCGGGUUCGAGUCCCGUAGGGAUCG [U32C C66G A70U], the yeast fitness stood at 0.811.
Turning to GUUCCGUUGGCGUAAUGGUAACGCGUCUCCCCCCUAAGGAGAAGACCGCGGGUUCGAGUCCCGUACGGAACG [U32C U47C], the yeast fitness is 0.974.
For GUUCCGUUGGCGUAAUGGUAACGCGUCUCCCCCCUAAGGAGAAGAGUGCGGGUUCGAGUCCCGUACGGAACG [U32C C46G] the value was 0.865.
For GUUCCGUUGGCGUAAUGGUAACGCGUCUCCCCCCUAAGGAGAAAACUGCGGGUUCGAGUCCCGUACGGAACG [U32C G44A] the value was 1.03; for GUUCCGUUGGCGUAAUGGUAACGCGUCUCCCGCCUAAGGAGACGACUGCGGGUUCGAGUCCCGUACGGAACG [U32G A43C], 0.694.
For GUUCCGUUGGCGUAAUGGUAACGCGUCUCCCCCCUAAGGAGAAGACUGCGGGUUCGAGUCCCGGACGGAACG [U32C U64G] the value was 0.754; for GUUCCGUUGGCGUAAUGGUAACGCGUCUCCCCCCUAAGGAGAAGACUGCGGGUUCGAGUCCCGCACGGAACG [U32C U64C], 0.946; for GUUCCGUUGGCGUAAUGGUAACGCGUCUCCCCCCUAAGGAGAAGACUGCGGGUUCGAGGCCCGUACGGAACG [U32C U59G], 0.878.
Turning to GUUCCGUUGGCGUAAUGGUAACGCGUCUCCCGCCUAAGGUGAAGACUGCGGAUUCGUGUCCCGUACGGAACG [U32G A40U G52A A57U], the yeast fitness was not above 0.5.
For GUUCCGUUGGCGUAAUGGUAACGCGUCUCCCCCCUAAGGAGAAGACUGCGGGUUCGAGUCCUGUACGGCACG [U32C C62U A69C] the value was 1.15.
Regarding GUUCCGUUGGCGUAAUGGUAACGCGUCUCCCCCCUAAGCAGAAGACUGCGGGUUCGAGUCUCGUACGGAACG [U32C G39C C61U], the yeast fitness was not above 0.5.

The record behind these values is the RNAGym collection of RNA variant scans (doi:10.1126/science.aae0568).
